We go through 8 compounds from ChEMBL document CHEMBL1126049, “Bioreductive fluorescent markers for hypoxic cells: a study of 2-nitroimidazoles with 1-substituents containing fluorescent, bridgehead-nitrogen, bicyclic systems” (J Med Chem, 1992).

What all share (type): cell-based
Details in all cases: Cricetulus griseus

Experiment [1] deals with V79-379A. The experiment in a line: Maximum accumulation of fluorescent metabolites in V79 379A chinese hamster cells after incubation with the compound (10e-4) at tmax. An outline of the steps:
(§1)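 V79 379A Chinese hamster cells grown as exponential suspension cultures in Eagle's MEM (Earle's salts, suspension-modified) with 7.5% foetal calf serum. Cells incubated with drug at 37 °C under oxic (air + 5% CO2) or hypoxic (nitrogen + 5% CO2) gassing. Flow cytometry used 365 nm laser excitation at 100-200 mW. Emission collected >390 nm, or >410 nm for some compounds. Data gated on forward scatter and fluorescence to exclude debris. Mean fluorescence in arbitrary units, normalized for PMT gain and laser power.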

Experiment [2] has as its system V79-379A. The experiment in a line: Cytofluorimetric analysis of V79 379A chinese hamster cells incubated under hypoxic conditions with the compound (10e-4 M). An outline of the steps:
as §1

Experiment [3] concerns V79-379A. The experiment in a line: Cytofluorimetric analysis of V79 379A chinese hamster cells incubated under oxic conditions with the compound (10e-4 M). An outline of the steps:
as §1

Take `N#Cc1c(C(=O)NCCN(CCO)CC(O)Cn2ccnc2[N+](=O)[O-])cn2ccccc12` (centres undefined): in the experiment with V79-379A [1], the Tmax was found to be 6 h. Further, the Fluorescence in the experiment with V79-379A [2] stood at 81 AU; in the experiment with V79-379A [3], 27 AU.
On the same counts, the results for `O=[N+]([O-])c1nccn1CC(O)CNc1ccc(-c2cc3ccccn3c2)cc1` (centres undefined) are 6 h, 169 AU and 107 AU.
Take `O=[N+]([O-])c1nccn1CC(O)CNc1ccc(-c2cn3ccccc3n2)cc1` (centres undefined): the Tmax with V79-379A [1] worked out at 6 h. Moreover, the Fluorescence in the experiment on V79-379A [2] turned out to be 1570 AU; in the experiment on V79-379A [3] it was 417 AU.
On the same counts, the results for `CCOC(=O)c1c(C(=O)NCCN(CCO)CC(O)Cn2ccnc2[N+](=O)[O-])cn2ccccc12` (centres undefined) are 6 h, 1140 AU and 66 AU.
Taken in the same sequence, the figures for `Cc1c(C)n2c(CN(C)CC(O)Cn3ccnc3[N+](=O)[O-])c(C)c(=O)n2c1=O` (centres undefined) were 15 h, 55 AU and 43 AU.
Taken in the same sequence, the figures for `O=c1c(NCC(O)Cn2ccnc2[N+](=O)[O-])cnc2ccccn12` (centres undefined) were 6 h, 1750 AU and 603 AU.
Take `Cc1c(C)n2c(CNCC(O)Cn3ccnc3[N+](=O)[O-])c(C)c(=O)n2c1=O` (centres undefined): in the experiment on V79-379A [1], the Tmax amounted to 15 h. The results for the Fluorescence in the experiment with V79-379A [2] and in the experiment on V79-379A [3] were 89 AU and 33 AU, respectively.
Taken in the same sequence, the figures for `CCOC(=O)c1c(C)c(CN(C)CCCn2ccnc2[N+](=O)[O-])c2ccccn12` were 6 h, 765 AU and 258 AU.
